Data set [1] addresses T1, SIRT1 (Homo sapiens, UniProt Q96EB6).
T1 sequence (Q96EB6 1-747): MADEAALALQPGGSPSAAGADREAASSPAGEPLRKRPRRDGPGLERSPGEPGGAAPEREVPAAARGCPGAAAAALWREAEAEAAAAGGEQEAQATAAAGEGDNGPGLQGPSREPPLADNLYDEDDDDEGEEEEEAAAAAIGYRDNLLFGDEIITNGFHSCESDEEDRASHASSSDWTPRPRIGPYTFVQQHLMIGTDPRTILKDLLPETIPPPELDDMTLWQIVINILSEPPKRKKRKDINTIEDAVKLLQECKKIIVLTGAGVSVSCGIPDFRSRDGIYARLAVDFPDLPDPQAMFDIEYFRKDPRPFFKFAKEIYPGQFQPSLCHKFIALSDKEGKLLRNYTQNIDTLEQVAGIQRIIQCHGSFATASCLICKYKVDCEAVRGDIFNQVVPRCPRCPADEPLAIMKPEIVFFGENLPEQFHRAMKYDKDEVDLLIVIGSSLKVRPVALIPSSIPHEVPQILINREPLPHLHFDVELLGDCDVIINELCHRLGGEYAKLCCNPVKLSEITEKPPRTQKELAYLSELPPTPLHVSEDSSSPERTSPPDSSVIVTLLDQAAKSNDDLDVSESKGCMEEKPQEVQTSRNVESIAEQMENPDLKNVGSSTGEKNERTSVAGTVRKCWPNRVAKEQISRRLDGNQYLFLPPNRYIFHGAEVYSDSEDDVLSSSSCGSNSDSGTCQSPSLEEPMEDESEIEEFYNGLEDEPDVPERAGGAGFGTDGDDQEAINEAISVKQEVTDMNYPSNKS
The data set is described as follows: SIRT-Glo enzyme inhibition assay, SIRT1. To be noted: for selectivity for SIRT1 (over SIRT2): from IC50 values. Type of data set: biochemical.

Data set [2] is described as follows: Cytotoxicity in nontransformed B-cell lines. Type of data set: cell-based. To be noted: human, nontransformed EBV-immortalized B-cell lines B1 and B2. The procedure, abridged: (§1)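 Cells grown under standard conditions and treated in 96-well format with test compound in DMSO (final DMSO 0.25%) or DMSO control for 72 h. Viability was read as luminescence with CellTiterGlo. Assays were run in triplicate, and values are averages of two independent experiments.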

For data set [3], the system named is SIRT2-mediated deacetylation of α-tubulin in NCI-H460 cells. Briefly: α-tubulin acetylation by Western blot. Type of data set: cell-based, human. The settings on record: 4 h treatment.
Data set [4] deals with lymphoma and epithelial cancer cell lines. The data set is described as follows: Cytotoxicity across lymphoma and epithelial cancer cell lines. Type of data set: cell-based. To be noted: 72 h, read-out: cytotoxicity IC50 range. In outline:
as §1

Another data set concerns the target T2, SIRT2 (Homo sapiens, UniProt Q8IXJ6).
T2 sequence (Q8IXJ6 1-389): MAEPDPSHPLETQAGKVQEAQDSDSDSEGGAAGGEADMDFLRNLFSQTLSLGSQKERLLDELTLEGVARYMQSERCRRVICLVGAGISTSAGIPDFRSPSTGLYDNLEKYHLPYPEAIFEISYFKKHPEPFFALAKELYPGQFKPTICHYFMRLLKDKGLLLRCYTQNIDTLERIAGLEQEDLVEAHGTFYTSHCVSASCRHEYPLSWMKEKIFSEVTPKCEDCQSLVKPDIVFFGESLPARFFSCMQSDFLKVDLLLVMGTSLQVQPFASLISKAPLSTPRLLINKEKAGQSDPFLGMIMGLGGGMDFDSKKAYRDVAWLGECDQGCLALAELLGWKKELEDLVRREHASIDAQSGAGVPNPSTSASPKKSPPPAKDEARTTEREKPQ
The data set is described as follows: SIRT-Glo enzyme inhibition assay, SIRT2. Type of data set: biochemical. The settings on record: 50 μM compound.

A further data set addresses T3, SIRT3 (Homo sapiens, UniProt Q9NTG7).
T3 sequence (Q9NTG7 1-399): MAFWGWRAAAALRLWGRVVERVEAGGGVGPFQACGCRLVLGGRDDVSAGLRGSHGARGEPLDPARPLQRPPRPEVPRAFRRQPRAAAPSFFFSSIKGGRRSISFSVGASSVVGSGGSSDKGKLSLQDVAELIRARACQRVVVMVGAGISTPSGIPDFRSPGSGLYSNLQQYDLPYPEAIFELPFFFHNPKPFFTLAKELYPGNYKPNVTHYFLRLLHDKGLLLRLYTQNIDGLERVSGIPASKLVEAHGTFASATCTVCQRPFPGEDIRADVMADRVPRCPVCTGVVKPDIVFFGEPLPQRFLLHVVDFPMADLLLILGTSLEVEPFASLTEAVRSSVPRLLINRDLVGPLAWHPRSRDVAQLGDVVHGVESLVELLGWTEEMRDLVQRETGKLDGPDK
The data set is described as follows: SIRT-Glo enzyme inhibition assay, SIRT3. Format: biochemical. The settings on record: 50 μM compound.

The conditions of data set [5]: drawback stated in the introduction; cited from earlier work.
Data set [6] concerns the target T1, SIRT1. The data set is described as follows: Saturation transfer difference. Format: binding. The settings on record: 1.5 μM SIRT1, 200 μM compound, naphthalene numbering.

Take `Cc1ccc(-c2[nH]oc(=O)c2Cc2c(O)ccc3cc(Br)ccc23)cc1` [compound 24, 4-[(6-Bromo-2-hydroxynaphthalen-1-yl)methyl]-3-(4-methylphenyl)-2,5-dihydro-1,2-oxazol-5-one]: the “selectivity for SIRT1 (over SIRT2)” value on SIRT1 [1] is on record as 7.8 fold. In addition, the IC50 at 72 h in data set [2] lay in the range of 22 to 28 µM. Besides, the α-tubulin acetylation entry in data set [3] was “rapid and robust dose-dependent increase in α-tubulin acetylation”. For the same molecule, the IC50 in data set [4] lay in the range of 3 to 7 µM. As to “4-[(2-Chloro-6-hydroxy-4-methylquinolin-5-yl)methyl]-5-(4-methylphenyl)-2,3-dihydro-1H-pyrazol-3-one [compound 22]”, the “SIRT1 (% inh)” value at SIRT1 [1] (50 μM compound) came out at 27%. Also, the “SIRT2 (% inh)” value on SIRT2 is recorded as 24%. At SIRT3, the “SIRT3 (% inh)” value worked out at 32%.

With `O=c1[nH]c(=S)[nH]c(-c2ccccc2)c1Cc1c(O)ccc2ccccc12` [compound 1, 5-[(2-hydroxy-1-naphthyl)methyl]-6-phenyl-2-thioxo-2,3-dihydro-4(1H)-pyrimidinone], the solubility result in data set [5] is listed as “poor solubility”. As for `CC(C)c1ccc(-c2[nH][nH]c(=O)c2Cc2c(O)ccc3nc(Cl)ccc23)cc1` [compound 23, 4-[(2-Chloro-6-hydroxyquinolin-5-yl)methyl]-5-[4-(propan-2-yl)phenyl]-2,3-dihydro-1H-pyrazol-3-one], the “selectivity for SIRT1 (over SIRT2)” value at SIRT1 [1] is more than 3 fold. For the molecule `Cc1ccc(-c2[nH][nH]c(=O)c2Cc2c(O)ccc3nc(Cl)ccc23)cc1` [compound 20, 4-[(2-Chloro-6-hydroxyquinolin-5-yl)methyl]-5-(4-methylphenyl)-2,3-dihydro-1H-pyrazol-3-one], at SIRT1 [6], the “relative STD signal intensity, C-7 proton” value came to 100%. `Cc1ccc(-c2[nH][nH]c(=O)c2Cc2c(O)ccc3cc(Br)ccc23)cc1` [compound 14, 4-[(6-Bromo-2-hydroxynaphthalen-1-yl)methyl]-5-(4-methylphenyl)-2,3-dihydro-1H-pyrazol-3-one]: the “selectivity for SIRT1 (over SIRT2)” value at SIRT1 [1] is given as “greater than 5 fold”.

(Values after PMC4002067 (Journal of Medicinal Chemistry, 2014).)
